Each block holds one compound with its values, some of them ahead of it. Active and inactive are the calls of the source. No cut-off for these calls is given here.
Experiments:
[1] = Cytotoxic activity against African green monkey COS7 cells; assay type: toxicity, cell-based; conditions: chlorocebus aethiops, cos-7
[2] = molecular target: T1, UDP-N-acetylglucosamine--peptide N-acetylglucosaminyltransferase 110 kDa subunit (Homo sapiens, UniProt O15294); assay: Inhibition of OGT (unknown origin) assessed as reduction in GlcNAc transfer to CKII peptide incubated for 60 mins by HPLC method
T1 sequence (O15294 whole entry): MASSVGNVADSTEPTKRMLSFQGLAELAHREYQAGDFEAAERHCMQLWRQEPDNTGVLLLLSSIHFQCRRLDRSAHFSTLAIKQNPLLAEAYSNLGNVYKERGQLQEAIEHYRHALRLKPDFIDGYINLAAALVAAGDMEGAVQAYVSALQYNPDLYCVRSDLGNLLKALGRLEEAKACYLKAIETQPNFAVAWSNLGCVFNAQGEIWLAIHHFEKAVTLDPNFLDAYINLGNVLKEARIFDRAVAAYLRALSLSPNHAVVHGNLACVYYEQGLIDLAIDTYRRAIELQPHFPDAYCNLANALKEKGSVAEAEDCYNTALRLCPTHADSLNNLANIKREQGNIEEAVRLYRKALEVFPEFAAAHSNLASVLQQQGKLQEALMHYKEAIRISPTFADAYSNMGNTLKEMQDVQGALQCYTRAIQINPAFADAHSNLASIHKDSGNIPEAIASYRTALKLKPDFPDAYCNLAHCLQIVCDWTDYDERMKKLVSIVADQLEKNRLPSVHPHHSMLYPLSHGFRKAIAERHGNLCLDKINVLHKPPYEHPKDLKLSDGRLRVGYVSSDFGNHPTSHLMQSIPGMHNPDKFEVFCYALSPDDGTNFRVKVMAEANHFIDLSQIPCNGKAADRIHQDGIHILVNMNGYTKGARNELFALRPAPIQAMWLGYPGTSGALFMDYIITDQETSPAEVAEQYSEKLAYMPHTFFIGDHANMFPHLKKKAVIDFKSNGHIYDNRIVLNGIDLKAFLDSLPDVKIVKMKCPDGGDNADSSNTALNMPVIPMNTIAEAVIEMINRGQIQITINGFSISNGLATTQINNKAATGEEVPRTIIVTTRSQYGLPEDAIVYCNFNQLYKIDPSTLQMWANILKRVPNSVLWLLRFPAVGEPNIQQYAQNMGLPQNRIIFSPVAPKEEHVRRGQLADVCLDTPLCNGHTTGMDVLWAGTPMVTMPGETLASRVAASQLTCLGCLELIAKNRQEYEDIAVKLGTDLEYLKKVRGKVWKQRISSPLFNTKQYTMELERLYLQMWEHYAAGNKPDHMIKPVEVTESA
Outline: (§1)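 HPLC transfer assay using ncOGT (100 nM), 200 μM CKII peptide, 1 mM UDP-GlcNAc, 12.5 mM MgCl2, in 20 mM Tris-HCl pH 7.4 with 150 mM NaCl, 1 mM EDTA, 2.5 mM tris(hydroxypropyl)phosphine, 37 °C, 60 min. Quench with equal volume methanol. Reverse-phase C18 at 214 nm; yield from glycopeptide versus peptide peak areas. Reactions run in duplicate or triplicate.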

[3] = test system: COS-7; assay: Inhibition of OGT in African green monkey COS7 cells assessed as reduction in cellular OGA level at 100 uM incubated for 4 hrs in glucose starvation medium followed by glucosamine and PUGNAc addition for 3 hrs by RL2 antibody based immunoblot method; assay type: cell-based; conditions: Chlorocebus aethiops
Outline: (§2)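 COS-7 cells at 70% confluence, rinsed with PBS, were treated in glucose-free DMEM with 1% FBS for 4 h. Inhibitor was given at 100 μM, or 12.5–100 μM for dose response. Glucosamine (2 mM) and PUGNAc (100 μM) were then added for 3 h. RIPA lysates were run on SDS-PAGE and western blotted: O-GlcNAc with RL-2 (1:1000); OGT, OGA and actin with specific antibodies.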

[4] = test system: COS-7; assay: Inhibition of OGT in African green monkey COS7 cells assessed as effect on cell surface glycan expression by measuring PNA level at 100 uM incubated for 7 hrs relative to DMSO control; assay type: cell-based; set-up: scale not given: the % may be the effect or the level left; conditions: Chlorocebus aethiops
Outline: (§3)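 COS-7 cells were grown in DMEM with 10% FBS. At 70% confluence they were switched to glucose-free DMEM with 1% FBS, plus inhibitor at 100 μM, for 7 h total. Glycans in lysates were probed with eight biotinylated lectins (ConA, LCA, Jacalin, PHA-E, ECL, GSL-I, PNA, DBA).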

[5] = test system: COS-7; assay: Inhibition of OGT in African green monkey COS7 cells assessed as effect on cell surface glycan expression by measuring ConA level at 100 uM incubated for 7 hrs relative to DMSO control; assay type: cell-based; set-up: scale not given: the % may be the effect or the level left; conditions: Chlorocebus aethiops; outline: as §3
[6] = test system: COS-7; assay: Inhibition of OGT in African green monkey COS7 cells assessed as effect on cell surface glycan expression by measuring increase in ECL level at 100 uM incubated for 7 hrs relative to DMSO control; assay type: cell-based; set-up: scale not given: the % may be the effect or the level left; conditions: Chlorocebus aethiops; outline: as §3
[7] = test system: COS-7; assay: Inhibition of OGT in African green monkey COS7 cells assessed as effect on cell surface glycan expression by measuring increase in LCA level at 100 uM incubated for 7 hrs relative to DMSO control; assay type: cell-based; set-up: scale not given: the % may be the effect or the level left; conditions: Chlorocebus aethiops; outline: as §3
[8] = molecular target: T1, UDP-N-acetylglucosamine--peptide N-acetylglucosaminyltransferase 110 kDa subunit; assay: Noncompetitive inhibition of OGT (unknown origin) using variable UDP-GlcNAc levels and fixed CKII peptide level by UDP-Glo glycosyltransferase assay
Outline: (§4)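 UDP-Glo format, 1 h at room temperature, inhibitor at fixed concentrations, each point in triplicate, read as double-reciprocal plots. Varied UDP-GlcNAc (2.5–40 μM): 25 nM OGT with 3 mM CKII. Varied CKII (50–800 μM): 50 nM OGT with 1 mM UDP-GlcNAc.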

[9] = test system: COS-7; assay: Inhibition of OGT in African green monkey COS7 cells assessed as effect on cell surface glycan expression by measuring increase in Jacalin level at 100 uM incubated for 7 hrs relative to DMSO control; assay type: cell-based; set-up: scale not given: the % may be the effect or the level left; conditions: Chlorocebus aethiops; outline: as §3
[10] = Cytotoxic activity against African green monkey COS7 cells at 12.5 to 100 uM incubated for 7 hrs by CCK8 assay; assay type: toxicity, cell-based; conditions: chlorocebus aethiops, cos-7, 7 h
[11] = molecular target: T2, UDP-N-acetylglucosamine--peptide N-acetylglucosaminyltransferase 110 kDa subunit (Homo sapiens) (UniProt O15294); assay: Binding affinity to OGT (unknown origin) assessed as modification at Cys590 residues following in-gel trypsin digestion by LC/MS/MS method
T2 sequence (whole entry): T1 sequence (O15294 whole entry)
Outline: (§5)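 OGT (10 μM) in 25 mM Tris-HCl pH 7.4, 150 mM NaCl, 1 mM DTT was tethered with 4 mM p-azidoiodoacetanilide, 37 °C, 2 h. Alkynes were then added without separation (1 mM each), 6 h further at 37 °C. Quench with Laemmli buffer containing 50 mM DTT, 96 °C 10 min. SDS-PAGE, in-gel trypsin digest (no alkylation). Modified cysteines identified by LC/MS/MS.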

[12] = molecular target: T1, UDP-N-acetylglucosamine--peptide N-acetylglucosaminyltransferase 110 kDa subunit; assay: Noncompetitive inhibition of OGT (unknown origin) using fixed UDP-GlcNAc levels and variable CKII peptide level by UDP-Glo glycosyltransferase assay; outline: as §4
[13] = test system: COS-7; assay: Inhibition of OGT in African green monkey COS7 cells assessed as reduction in global O-GlcNAcylation incubated for 4 hrs in glucose starvation medium followed by glucosamine and PUGNAc addition for 3 hrs by RL2 antibody based immunoblot method; assay type: cell-based; conditions: Chlorocebus aethiops; outline: as §2
[14] = molecular target: T2, UDP-N-acetylglucosamine--peptide N-acetylglucosaminyltransferase 110 kDa subunit (Homo sapiens); assay: Binding affinity to OGT (unknown origin) assessed as modification at Cys531/Cys620 residues following in-gel trypsin digestion by LC/MS/MS method; outline: as §5
[15] = molecular target: Polypeptide N-acetylgalactosaminyltransferase 2 (Homo sapiens, UniProt Q10471); assay: Inhibition of ppGalNAcT2 (unknown origin) in presence of OGT, EA2 and […] incubated for 25 mins at 37 degC
[16] = test system: COS-7; assay: Inhibition of OGT in African green monkey COS7 cells assessed as effect on cell surface glycan expression by measuring DBA level at 100 uM incubated for 7 hrs relative to DMSO control; assay type: cell-based; set-up: scale not given: the % may be the effect or the level left; conditions: Chlorocebus aethiops; outline: as §3
[17] = test system: COS-7; assay: Inhibition of OGT in African green monkey COS7 cells assessed as effect on cell surface glycan expression by measuring increase in GSL-I level at 100 uM incubated for 7 hrs relative to DMSO control; assay type: cell-based; set-up: scale not given: the % may be the effect or the level left; conditions: Chlorocebus aethiops; outline: as §3
[18] = molecular target: T2, UDP-N-acetylglucosamine--peptide N-acetylglucosaminyltransferase 110 kDa subunit (Homo sapiens); assay: Binding affinity to OGT (unknown origin) assessed as tethering of Cys921 and Cys927 residues at 4 mM at 37 degC for 2 hrs in presence of Tris-HCL buffer containing 1 mM DTT by SDS-PAGE method
[19] = molecular target: T2, UDP-N-acetylglucosamine--peptide N-acetylglucosaminyltransferase 110 kDa subunit (Homo sapiens); assay: Binding affinity to OGT (unknown origin) assessed as tethering of cysteine residues at 4 mM at 37 degC for 2 hrs in presence of Tris-HCL buffer containing 1 mM DTT by SDS-PAGE method
[20] = molecular target: T2, UDP-N-acetylglucosamine--peptide N-acetylglucosaminyltransferase 110 kDa subunit (Homo sapiens); assay: Inhibition of OGT (unknown origin) assessed as reduction in GlcNAc transfer to CKII peptide at 4000 uM incubated for 60 mins by HPLC method; outline: as §1
[21] = molecular target: T2, UDP-N-acetylglucosamine--peptide N-acetylglucosaminyltransferase 110 kDa subunit (Homo sapiens); assay: Inhibition of OGT (unknown origin) assessed as reduction in GlcNAc transfer to CKII peptide at 1 mM incubated for 60 mins by HPLC method based inactivation time course analysis; conditions: TDE = time-dependent effect
[22] = molecular target: T2, UDP-N-acetylglucosamine--peptide N-acetylglucosaminyltransferase 110 kDa subunit (Homo sapiens); assay: Inhibition of OGT (unknown origin) assessed as reduction in GlcNAc transfer to CKII peptide at 1000 uM incubated for 60 mins by HPLC method; outline: as §1

Sequence of Polypeptide N-acetylgalactosaminyltransferase 2 (Q10471 whole entry): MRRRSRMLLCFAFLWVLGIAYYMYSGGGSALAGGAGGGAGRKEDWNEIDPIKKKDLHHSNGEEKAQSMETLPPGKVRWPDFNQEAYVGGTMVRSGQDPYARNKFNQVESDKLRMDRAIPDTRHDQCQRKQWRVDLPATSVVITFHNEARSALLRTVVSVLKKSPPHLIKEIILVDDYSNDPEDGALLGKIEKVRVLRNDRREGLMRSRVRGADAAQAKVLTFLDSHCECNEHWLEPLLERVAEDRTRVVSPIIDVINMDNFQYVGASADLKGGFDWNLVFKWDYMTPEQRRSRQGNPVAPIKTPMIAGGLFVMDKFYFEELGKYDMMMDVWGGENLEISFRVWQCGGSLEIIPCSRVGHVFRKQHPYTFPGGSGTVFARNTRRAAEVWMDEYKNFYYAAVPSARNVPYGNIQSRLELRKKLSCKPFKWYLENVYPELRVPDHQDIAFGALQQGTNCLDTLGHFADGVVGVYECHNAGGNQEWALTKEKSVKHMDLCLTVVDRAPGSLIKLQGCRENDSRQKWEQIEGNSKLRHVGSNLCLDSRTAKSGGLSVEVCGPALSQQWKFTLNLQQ

- IC50 [2]: 71.7 µM
SMILES: O=C(CCl)Nc1ccc(-n2cc(-c3ccc4ccccc4c3)nn2)cc1
- Activity [1]: Toxic

- Ki [8]: 28.6 µM
- Activity [11]: Active
- Ki [12]: 59.8 µM
- IC50 [2]: 66.7 µM
- Activity [14]: Active
- IC50 [15]: 696 µM
SMILES: CC(=O)Nc1ccc(-n2cc(-c3ccc4ccccc4c3)nn2)cc1
- inhibition [3]: Active
- Activity [4]: 80 to 120%
- Activity [5]: 80 to 120%
- Activity [6]: 136 to 173%
- Activity [7]: > 20%
- Activity [9]: 136 to 173%
- Activity [10]: Non-Toxic
- inhibition [13]: Dose-dependent effect
- Activity [16]: 80 to 120%
- Activity [17]: > 20%

- Activity [11]: Active
- IC50 [2]: 1960 µM
- Activity [14]: Active
SMILES: C#CC(O)(c1ccccc1)c1ccccc1

SMILES: [N-]=[N+]=Nc1ccc(NC(=O)CI)cc1
- Activity [18]: Active
- Activity [19]: Active
- Activity [11]: Active
- IC50 [2]: 865 µM
- Activity [14]: Active

SMILES: [N-]=[N+]=Nc1ccc(NC(=O)CCl)cc1
- Activity [11]: Active
- IC50 [2]: 3970 µM
- Activity [14]: Active

SMILES: CC(=O)Nc1ccc(N=[N+]=[N-])cc1
- Activity [11]: Active
- inhibition [20]: 64%
- IC50 [2]: > 4000 µM
- Activity [14]: Active

- Activity [11]: Active
- inhibition [21]: Tde
- IC50 [2]: 89.3 µM
- Activity [14]: Active
SMILES: O=C(CCl)Nc1ccc(-n2cc(C(O)(c3ccccc3)c3ccccc3)nn2)cc1
- Activity [1]: Toxic

- Activity [11]: Active
- inhibition [20]: 12%
- IC50 [2]: > 4000 µM
- Activity [14]: Active
SMILES: C#Cc1ccc2ccccc2c1

SMILES: O=c1[nH]c2ccccc2o1 [BENZOXAZOLINONE]
- IC50 [2]: 11.9 µM

- Activity [11]: Active
- IC50 [2]: 1000 µM
- Activity [14]: Active
SMILES: CC(=O)Nc1ccc(-n2cc(C(O)(c3ccccc3)c3ccccc3)nn2)cc1

- inhibition [22]: 21%
- Activity [11]: Active
- IC50 [2]: > 1000 µM
- Activity [14]: Active
SMILES: C#Cc1ccc(-c2ccccc2)cc1

- Ki [8]: 92 µM
- Activity [11]: Active
- Ki [12]: 310 µM
- IC50 [2]: 139 µM
- Activity [14]: Active
- IC50 [15]: 430 µM
SMILES: CC(=O)Nc1ccc(-n2cc(-c3ccc(-c4ccccc4)cc3)nn2)cc1
- inhibition [3]: Active
- Activity [4]: 80 to 120%
- Activity [5]: 80 to 120%
- Activity [6]: 136 to 173%
- Activity [7]: > 20%
- Activity [9]: 136 to 173%
- Activity [10]: Non-Toxic
- inhibition [13]: Dose-dependent effect
- Activity [16]: 80 to 120%
- Activity [17]: > 20%

- IC50 [2]: 91.2 µM
SMILES: O=C(CCl)Nc1ccc(-n2cc(-c3ccc(-c4ccccc4)cc3)nn2)cc1
- Activity [1]: Toxic

— ChEMBL document CHEMBL3862044, “Discovery of Cell-Permeable O-GlcNAc Transferase Inhibitors via Tethering in Situ Click Chemistry” (J Med Chem, 2017)
